Assay [1] addresses Matrix metalloproteinase-9 (Homo sapiens, UniProt P14780). The assay is described as follows: In vitro inhibitory activity against matrix metalloprotease-9 (MMP-9).
The next assay deals with Collagenase 3 (Homo sapiens, UniProt P45452). The assay is described as follows: In vitro inhibitory activity against matrix metalloprotease-13 (MMP-13).
The next assay addresses T1, Matrilysin (Homo sapiens, UniProt P09237).
T1 sequence (P09237 whole entry): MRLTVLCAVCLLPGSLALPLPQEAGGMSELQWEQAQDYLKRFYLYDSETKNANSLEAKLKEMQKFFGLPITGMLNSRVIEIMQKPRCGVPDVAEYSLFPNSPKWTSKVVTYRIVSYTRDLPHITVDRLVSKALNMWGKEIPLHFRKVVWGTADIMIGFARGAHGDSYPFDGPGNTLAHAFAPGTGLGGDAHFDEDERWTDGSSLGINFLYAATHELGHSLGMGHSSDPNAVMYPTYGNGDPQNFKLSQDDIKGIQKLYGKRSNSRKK
Briefly: In vitro inhibitory activity against matrix metalloprotease-7 (MMP-7). The procedure, abridged: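 MMP-7 supplied as active enzyme. It was incubated with 8 µM […] in 50 mM Tris-HCl pH 7.5, 10 mM CaCl2, 0.15 M NaCl, 0.05% Brij for 20-30 min at 37 °C with varying inhibitor. The reaction was quenched with 50 mM EDTA and fluorescence read at ex 328/em 393 nm. Activity is expressed as % of uninhibited control, triplicates; IC50 from 4-parameter logistic fit.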

Another assay has as its target Stromelysin-1 (Homo sapiens, UniProt P08254). Briefly: In vitro inhibitory activity against matrix metalloprotease-3 (MMP-3).
The target of the next assay is T2, Interstitial collagenase (Homo sapiens, UniProt P03956).
T2 sequence (P03956 whole entry): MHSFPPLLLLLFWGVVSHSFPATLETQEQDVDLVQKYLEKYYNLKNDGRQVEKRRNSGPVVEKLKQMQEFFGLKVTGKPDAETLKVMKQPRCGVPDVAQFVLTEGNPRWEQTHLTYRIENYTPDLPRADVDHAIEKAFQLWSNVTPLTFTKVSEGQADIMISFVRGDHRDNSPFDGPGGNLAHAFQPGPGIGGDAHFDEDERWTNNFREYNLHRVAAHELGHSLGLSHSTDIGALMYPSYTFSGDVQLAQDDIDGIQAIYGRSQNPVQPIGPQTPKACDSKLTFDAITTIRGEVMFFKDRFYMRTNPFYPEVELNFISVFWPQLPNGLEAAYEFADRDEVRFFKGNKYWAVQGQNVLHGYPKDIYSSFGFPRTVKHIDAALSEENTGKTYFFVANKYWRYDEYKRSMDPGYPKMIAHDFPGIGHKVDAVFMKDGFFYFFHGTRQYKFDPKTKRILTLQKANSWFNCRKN
The assay is described as follows: In vitro inhibitory activity against matrix metalloprotease-1 (MMP-1).

We go through 35 compounds from ChEMBL document CHEMBL1133577, “Design and synthesis of piperazine-based matrix metalloproteinase inhibitors” (J Med Chem, 2000).

SMILES strings stand for the structures. pIC50: −log10 of the molar value.

Sequence of Matrix metalloproteinase-9 (P14780 whole entry): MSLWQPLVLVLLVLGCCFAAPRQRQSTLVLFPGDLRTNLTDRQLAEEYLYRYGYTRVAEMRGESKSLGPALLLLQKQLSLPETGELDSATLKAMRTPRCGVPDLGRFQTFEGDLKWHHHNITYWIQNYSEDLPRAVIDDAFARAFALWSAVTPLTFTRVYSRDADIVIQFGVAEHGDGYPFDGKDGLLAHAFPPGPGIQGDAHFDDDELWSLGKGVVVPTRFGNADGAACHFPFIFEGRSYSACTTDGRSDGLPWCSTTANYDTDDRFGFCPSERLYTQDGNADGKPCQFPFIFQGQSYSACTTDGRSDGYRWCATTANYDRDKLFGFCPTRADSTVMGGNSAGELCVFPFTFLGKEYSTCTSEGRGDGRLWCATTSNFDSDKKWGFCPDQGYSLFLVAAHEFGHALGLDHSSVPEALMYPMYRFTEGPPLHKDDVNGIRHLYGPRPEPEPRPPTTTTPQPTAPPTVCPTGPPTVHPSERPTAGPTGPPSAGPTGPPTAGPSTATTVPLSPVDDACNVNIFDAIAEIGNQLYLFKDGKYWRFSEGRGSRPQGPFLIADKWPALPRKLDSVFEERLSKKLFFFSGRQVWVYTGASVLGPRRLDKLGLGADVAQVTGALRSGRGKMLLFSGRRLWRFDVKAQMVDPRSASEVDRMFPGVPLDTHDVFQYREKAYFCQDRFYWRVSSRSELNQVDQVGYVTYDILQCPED
Sequence of Stromelysin-1 (P08254 whole entry): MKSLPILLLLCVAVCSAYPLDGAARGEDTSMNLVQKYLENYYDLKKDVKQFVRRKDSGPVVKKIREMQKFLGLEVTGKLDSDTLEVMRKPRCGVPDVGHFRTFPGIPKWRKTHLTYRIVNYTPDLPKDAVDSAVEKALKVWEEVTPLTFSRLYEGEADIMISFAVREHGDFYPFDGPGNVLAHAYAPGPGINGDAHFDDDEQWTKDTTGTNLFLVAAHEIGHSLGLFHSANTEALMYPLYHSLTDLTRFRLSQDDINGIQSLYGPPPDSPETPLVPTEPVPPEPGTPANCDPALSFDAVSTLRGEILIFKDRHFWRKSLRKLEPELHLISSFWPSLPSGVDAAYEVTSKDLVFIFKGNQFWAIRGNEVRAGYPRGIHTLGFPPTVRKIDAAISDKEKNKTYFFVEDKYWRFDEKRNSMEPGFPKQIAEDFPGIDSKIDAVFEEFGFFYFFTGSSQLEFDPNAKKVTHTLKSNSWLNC

With `COc1ccc(S(=O)(=O)N2CCN(C(=O)[C@@H](O)C(C)C)CC2C(=O)NO)cc1` (stereo partly specified), the pIC50 in assay [1] is 8.36; against Collagenase 3, 9.00; at Matrilysin, 5.77; against Stromelysin-1, 7.22; on Interstitial collagenase, 6.64.

In the case of `CCCCCCN(C)C(=O)N1CCN(S(=O)(=O)c2ccc(OC)cc2)C(C(=O)NO)C1` (stereo unspecified), the negative logarithm of the IC50 (pIC50) in assay [1] is 8.22; against Collagenase 3, 8.72; on Matrilysin, 5.49; on Stromelysin-1 it was 8.37; on Interstitial collagenase, 7.15.

`COc1ccc(S(=O)(=O)N2CCN(S(=O)(=O)c3c(C)noc3C)CC2C(=O)NO)cc1` (stereo unspecified): the pIC50 is 8.62 in assay [1]; 8.89 at Collagenase 3; 5.99 against Matrilysin; 8.49 at Stromelysin-1; 7.27 against Interstitial collagenase.

For the compound `CCCCCC(=O)N1CCN(S(=O)(=O)c2ccc(OC)cc2)C(C(=O)NO)C1` (stereo unspecified), the pIC50 on Matrilysin is 6.10; at Stromelysin-1 it was 7.41; at Interstitial collagenase it was 6.94.

`COc1ccc(S(=O)(=O)N2CCN(C(=O)c3ccco3)CC2C(=O)NO)cc1` (stereo unspecified): the negative-log IC50 (pIC50) was 8.80 in assay [1]; 8.60 at Collagenase 3; 6.19 at Matrilysin; 8.12 against Stromelysin-1; 7.60 against Interstitial collagenase.

Regarding `COc1ccc(S(=O)(=O)N2CCN(S(C)(=O)=O)CC2C(=O)NO)cc1` (stereo unspecified), the pIC50 in assay [1] is 9.22; against Collagenase 3, 9.00; at Matrilysin it was 6.32; against Stromelysin-1 it was 8.46; on Interstitial collagenase, 8.10.

For the compound `COc1ccc(S(=O)(=O)N2CCN(Cc3ccccc3)CC2C(=O)NO)cc1` (stereo unspecified), the negative-log IC50 (pIC50) in assay [1] was 8.12; against Collagenase 3, 8.10; against Matrilysin it was 4.85; on Stromelysin-1, 7.12; against Interstitial collagenase it was 6.49.

Turning to `CCCCCCNC(=O)N1CCN(S(=O)(=O)c2ccc(OC)cc2)C(C(=O)NO)C1` (stereo unspecified), the pIC50 in assay [1] was 8.59; against Collagenase 3, 8.85; against Matrilysin, 6.30; against Stromelysin-1, 7.55; against Interstitial collagenase, 7.52.

`CCCCCCN1CCN(S(=O)(=O)c2ccc(OC)cc2)C(C(=O)NO)C1` (stereo unspecified): the pIC50 in assay [1] was 7.77; against Collagenase 3, 8.38; at Matrilysin, 4.80; at Stromelysin-1 it was 7.15; on Interstitial collagenase it was 6.00.

For the compound `CCCCCCN(C)C(=O)N1CCN(S(=O)(=O)c2ccc(Br)cc2)C(C(=O)NO)C1` (stereo unspecified), the pIC50 was 7.89 in assay [1]; 8.35 against Collagenase 3; 5.92 against Matrilysin; 6.76 on Stromelysin-1; 7.06 on Interstitial collagenase.

`COc1ccc(S(=O)(=O)N2CCN(S(=O)(=O)c3ccc(OC)cc3)C(C(=O)NO)C2)cc1` (stereo unspecified): the pIC50 was 8.92 in assay [1]; 8.89 against Collagenase 3; 5.72 at Matrilysin; 7.89 at Stromelysin-1; 7.22 on Interstitial collagenase.

The compound `COc1ccc(S(=O)(=O)N2CCNCC2C(=O)NO)cc1` (stereo unspecified) had a pIC50 in assay [1] of 8.16.

For the compound `COc1ccc(S(=O)(=O)N2CCN(C)CC2C(=O)NO)cc1` (stereo unspecified), the pIC50 in assay [1] was 7.60; against Collagenase 3 it was 7.68; against Matrilysin, 5.00; against Stromelysin-1 it was 6.57.

As for `COc1ccc(S(=O)(=O)N2CCN(C(N)=O)CC2C(=O)NO)cc1` (stereo unspecified), the pIC50 was 8.64 in assay [1]; 8.44 on Collagenase 3; 6.27 against Matrilysin; 7.70 against Stromelysin-1; 6.94 against Interstitial collagenase.

As to `COc1ccc(S(=O)(=O)N2CCN(C(=O)N3CCOCC3)CC2C(=O)NO)cc1` (stereo unspecified), the pIC50 is 8.08 in assay [1]; 7.27 on Collagenase 3; 5.36 at Matrilysin; 6.91 on Stromelysin-1; 6.64 against Interstitial collagenase.

For the compound `COc1ccc(S(=O)(=O)N2CCN(C(=O)c3ccc(-c4ccccc4)cc3)CC2C(=O)NO)cc1` (stereo unspecified), the pIC50 on Collagenase 3 was 9.05; on Matrilysin it was 6.03; against Stromelysin-1 it was 7.64; at Interstitial collagenase, 7.37.

For the compound `COCCN(CCOC)C(=O)N1CCN(S(=O)(=O)c2ccc(Br)cc2)C(C(=O)NO)C1` (stereo unspecified), the pIC50 in assay [1] is 7.70; against Collagenase 3 it was 8.49; against Matrilysin, 5.95; at Stromelysin-1, 6.41; at Interstitial collagenase, 7.31.

For `CCCN(CC1CC1)C(=O)N1CCN(S(=O)(=O)c2ccc(OC)cc2)C(C(=O)NO)C1` (stereo unspecified), the pIC50 was 8.96 against Collagenase 3, 5.68 against Matrilysin and 7.19 against Stromelysin-1.

With `COc1ccc(S(=O)(=O)N2CCN(C(=O)NCCc3ccccc3)CC2C(=O)NO)cc1` (stereo unspecified), the negative logarithm of the IC50 (pIC50) in assay [1] was 8.44; against Matrilysin, 6.08; against Stromelysin-1 it was 7.57; on Interstitial collagenase, 7.15.

On to `COc1ccc(S(=O)(=O)N2CCN(C(=O)N(C)Cc3ccccc3)CC2C(=O)NO)cc1` (stereo unspecified), for which the results for the negative logarithm of the IC50 (pIC50) on Collagenase 3, at Stromelysin-1 and on Interstitial collagenase were 8.74, 7.42 and 6.49, respectively.

For the compound `COc1ccc(S(=O)(=O)N2CCN(C(=S)NCc3ccccc3)CC2C(=O)NO)cc1` (stereo unspecified), the pIC50 in assay [1] was 8.18; at Matrilysin, 6.40; on Stromelysin-1, 7.39; against Interstitial collagenase it was 7.17.

Take `COc1ccc(S(=O)(=O)N2CCN(C(=O)NCc3ccccc3)CC2C(=O)NO)cc1` (stereo unspecified): the negative logarithm of the IC50 (pIC50) in assay [1] was 8.42; against Collagenase 3 it was 8.62; against Matrilysin it was 6.38; on Stromelysin-1, 7.77; on Interstitial collagenase, 7.00.

Consider `COc1ccc(S(=O)(=O)N2CCN(C(=O)OCc3ccccc3)CC2C(=O)NO)cc1` (stereo unspecified), for which the pIC50 in assay [1] was 8.72; at Collagenase 3 it was 8.89; on Matrilysin it was 6.63; against Interstitial collagenase, 7.62.

Consider `COc1ccc(S(=O)(=O)N2CCN(C(C)=O)CC2C(=O)NO)cc1` (stereo unspecified), for which the pIC50 is 8.74 in assay [1]; 9.00 against Collagenase 3; 6.09 against Matrilysin; 7.74 against Stromelysin-1; 7.14 at Interstitial collagenase.

`COc1ccc(S(=O)(=O)N2CCN(C(=O)COc3ccccc3)CC2C(=O)NO)cc1` (stereo unspecified): the negative-log IC50 (pIC50) was 8.52 in assay [1], 6.04 at Matrilysin, 8.02 at Stromelysin-1 and 7.04 at Interstitial collagenase.

For `COc1ccc(S(=O)(=O)N2CCN(C(=O)N3CCN(C)CC3)CC2C(=O)NO)cc1` (stereo unspecified), the negative-log IC50 (pIC50) in assay [1] was 8.30; against Collagenase 3, 8.39; against Matrilysin, 5.57; against Stromelysin-1, 6.94; at Interstitial collagenase it was 6.45.

For `COc1ccc(S(=O)(=O)N2CCN(C(=O)c3snnc3C)CC2C(=O)NO)cc1` (stereo unspecified), the negative logarithm of the IC50 (pIC50) in assay [1] is 7.77; on Collagenase 3 it was 7.68; on Matrilysin, 5.22; on Stromelysin-1, 6.76; at Interstitial collagenase, 5.98.

As to `COc1ccc(S(=O)(=O)N2CCN(C(=O)N3CCCCCC3)CC2C(=O)NO)cc1` (stereo unspecified), the pIC50 on Collagenase 3 is 8.54; against Matrilysin, 5.57; on Stromelysin-1, 7.27; at Interstitial collagenase, 6.80.

With `COc1ccc(S(=O)(=O)N2CCN(C(=O)OC(C)(C)C)CC2C(=O)NO)cc1` (stereo unspecified), the negative logarithm of the IC50 (pIC50) is 8.64 in assay [1], 5.84 against Matrilysin, 7.22 against Stromelysin-1 and 7.09 at Interstitial collagenase.

On to `COc1ccc(S(=O)(=O)N2CCN(C(=O)C3CCCCC3)CC2C(=O)NO)cc1` (stereo unspecified), for which the pIC50 is 8.74 in assay [1]; 8.82 against Collagenase 3; 5.66 at Matrilysin; 7.57 against Stromelysin-1; 6.66 at Interstitial collagenase.

In the case of `COc1ccc(S(=O)(=O)N2CCN(C(=O)Nc3cccc(OC)c3)CC2C(=O)NO)cc1` (stereo unspecified), the pIC50 in assay [1] was 8.39; against Collagenase 3, 8.55; at Matrilysin, 5.96; at Stromelysin-1, 7.89; at Interstitial collagenase it was 7.10.

As for `COc1ccc(S(=O)(=O)N2CCN(C(=O)c3c(-c4ccccc4)noc3C)CC2C(=O)NO)cc1` (stereo unspecified), the negative-log IC50 (pIC50) in assay [1] was 7.66; at Collagenase 3, 7.57; against Matrilysin, 4.66; on Stromelysin-1, 6.39; on Interstitial collagenase, 5.88.

Consider `COc1ccc(S(=O)(=O)N2CCN(C(=O)c3ccccc3)CC2C(=O)NO)cc1` (stereo unspecified), for which the pIC50 on Matrilysin is 5.82; against Stromelysin-1, 7.18; against Interstitial collagenase it was 7.09.

On to `COc1ccc(S(=O)(=O)N2CCN(c3nc(-c4ccccc4)cs3)CC2C(=O)NO)cc1` (stereo unspecified), for which the negative logarithm of the IC50 (pIC50) in assay [1] was 7.55; on Matrilysin it was 5.48; against Stromelysin-1 it was 7.96; at Interstitial collagenase it was 6.49.

Turning to `COc1ccc(S(=O)(=O)N2CCN(C(=O)c3ccno3)CC2C(=O)NO)cc1` (stereo unspecified), the values for the pIC50 on Stromelysin-1 and on Interstitial collagenase were 6.83 and 7.21, respectively.
